Most compounds without a hit are left out; they make up all but 3.1% or so of the library.
ADAM17 inh – ADAM17 inhibition, QFRET primary screen. inhibition, % at 6.95 µM. P78536. AID 720648. 370,000 tested, 0.83% active. recombinant ADAM17, EDANS/DABCYL FRET peptide cleavage;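 active = inhibition above the mean of compounds lying between control limits plus 3 SD, set per campaign, cut at about 8.5% in these data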;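 also: 0% = DMSO-only wells as the low control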
MPTP inh – inhibitors of mitochondrial permeability transition pore | isolated mouse mitochondria, Ca2+ swelling absorbance, 30 min | inhibition, % at 10 µM | 360,000 tested, 1.4% active | AID 602449;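 active = inhibition of 50% or more, scaled per plate between neutral and stimulator controls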;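 also: 0% = DMSO wells given calcium and 100% = 1 mM EGTA wells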
Hep lipid drop – hepatic lipid droplet formation modulation; AML12 mouse hepatocytes, oleate lipid droplets, BODIPY imaging; inhibition, % at 6.5 µM; 240,000 tested, 0.4% active;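 active = lipid droplet intensity inhibited by at least 50%, with more than 500 cells counted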
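Test system: AML12 mouse liver cells; schedule: overnight exposure; technique: high-content imaging of BODIPY-stained droplets and DAPI nuclei; read-out: % inhibition of corrected integrated BODIPY droplet signal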
aDG glyco up – increases alpha dystroglycan glycosylation. Pro5-aDG cells, alpha-DG glycosylation AlphaScreen (IIH6); 0% Pro5, 100% B10-LARGE cell signal. activation, % at 10 µM. 360,000 tested, 0.22% active. AID 624168;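 active = activation of at least 8% versus controls, or a plate z-score of at least 8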;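 also: Pro5 are CHO cells carrying HIG-tagged alpha-DG that lacks glycosylation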
ADAM10 inh – inhibitors of human ADAM10; recombinant ADAM10, EDANS/DABCYL FRET peptide cleavage, 3 h; inhibition, % at 7 µM; 370,000 tested, 0.62% active; AID 720582; O14672;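 active = inhibition above a per-campaign cutoff equal to the mean of compounds falling between control-based bounds plus 3 SD, cut at about 20% in these data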;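 also: 0% = DMSO wells while the 100% control is not disclosed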
Target sequence (O14672 214-748 limits assumed): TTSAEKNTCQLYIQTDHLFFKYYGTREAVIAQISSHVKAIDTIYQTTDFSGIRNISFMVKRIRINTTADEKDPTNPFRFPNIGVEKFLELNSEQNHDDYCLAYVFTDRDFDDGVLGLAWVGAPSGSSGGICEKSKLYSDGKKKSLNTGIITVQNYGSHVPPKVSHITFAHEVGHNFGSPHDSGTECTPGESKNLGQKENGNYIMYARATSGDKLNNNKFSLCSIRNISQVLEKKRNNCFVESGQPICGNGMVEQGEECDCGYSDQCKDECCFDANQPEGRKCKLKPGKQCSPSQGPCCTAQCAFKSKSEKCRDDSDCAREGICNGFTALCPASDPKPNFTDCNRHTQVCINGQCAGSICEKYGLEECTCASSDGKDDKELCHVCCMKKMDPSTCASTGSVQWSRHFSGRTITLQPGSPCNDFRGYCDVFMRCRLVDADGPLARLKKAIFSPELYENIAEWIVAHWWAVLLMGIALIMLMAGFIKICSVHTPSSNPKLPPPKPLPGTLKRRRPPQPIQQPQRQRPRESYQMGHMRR
V-ATPase pHluor – regulators of yeast V-ATPase proton transport; S. cerevisiae, pHLuorin cytosolic pH fluorescence; response, % at 10 µM; 350,000 tested, 0.37% active; in the data active = response mostly above about 7.3%, no sharp cut-off; inactive = mostly below about 5.4%; also: actives read high
Rh123 counter – membrane potential counter-screen of mitochondrial pore inhibitors. isolated mitochondria, Rhodamine 123 fluorescence. inhibition, % at 10 µM. AID 624504. 5,000 tested, 78% active. shares compounds with MPTP inh; in the data active = inhibition above about 22%;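 also: 0% = DMSO vehicle and 100% = positive control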
MPTP swell DR – dose response confirmation of mitochondrial permeability transition pore inhibitors. shares compounds with MPTP inh. isolated mitochondria swelling, absorbance. IC50, µM. 780 tested, 58% active; in the data active = IC50 below about 20 µM
MPTP counter DR – active in counter-screen for permeability transition pore inhibitors; isolated mitochondria counterscreen, fluorescence read-out; AID 651564; 780 tested, 49% active; shares compounds with MPTP inh; IC50, µM; in the data active = IC50 below about 80 µM
The depositor's hits bear a star; i = inactive; / = no result shown.

SMILES | ADAM17 inh | MPTP inh | Hep lipid drop | aDG glyco up | ADAM10 inh | V-ATPase pHluor | Rh123 counter | others
CCCCN(C)c1nc(C)nc2c1nnn2Cc1ccccc1 | 0.7 | / | / | / | 1.9 | / | /
CCOc1ccc(-n2c(SCC(=O)Nc3cccc4ccccc34)nnc2-c2ccccc2)cc1 | -1.3 | / | / | / | -4.5 | / | /
C/C(=N\NC(=S)NCC(C)(C)C)c1cc(F)cc(F)c1O | -4.7 | 85.1* | -2.0 | -0.1 | -9.5 | -5.2 | 73.2*
O=C(NCCCn1ccnc1)Nc1ccc(Cl)c(Cl)c1 | 1.8 | 79.0* | / | 0.1 | 3.5 | 0.8 | 88.0*
N#Cc1c(C(F)(F)F)cc(-c2cccc(Cl)c2)[nH]c1=O | i | 94.1* | -0.5 | 0.1 | i | 8.1 | 89.3*
COc1cccc(OCC(O)CN2CCC(Cc3ccccc3)CC2)c1 (stereo unspecified) | -4.8 | 56.2* | / | 0.8 | -1.2 | -3.5 | -5.7 | MPTP swell DR=19.3*;MPTP counter DR=61.8*
CCOc1ccc(NS(=O)(=O)c2ccc(NC(=S)NC(=O)C(C)C)cc2)cc1 | 1.9 | 0.7 | -4.9 | 0.4 | 7.9 | 2.0 | /
COc1cccc(COC(=O)C2CCN(S(=O)(=O)c3ccc(C)cc3)CC2)c1OC | 2.3 | -2.4 | / | -0.1 | -1.9 | -0.6 | /
Cc1cc(Cl)c(S(=O)(=O)N2CCN(c3ccc(F)cc3)CC2)cc1OCC(N)=O | -2.9 | -2.2 | / | 0.0 | 4.0 | 1.2 | /
COc1ccc(S[C@]2(C(=O)N(C)C)CC(=O)N(c3ccsc3)[C@@H]2c2ccc(OC)cc2)cc1 | 3.1 | / | / | / | 6.3 | / | /
CCOc1ccc(C(=O)Nc2nnc(NC(=S)Nc3ccccc3)s2)cc1 | 5.6 | 1.8 | 49.4 | 1.4 | 10.3 | 3.4 | /
Cc1ccc(Nc2cc(C)nc(NCc3ccccc3)n2)cc1 | 3.2 | 55.8* | -11.7 | 0.0 | 5.4 | 5.2 | 45.3*
Cc1nc2c(OCc3cccc(Cl)c3)cccn2c1N(C)Cc1cccs1 | -0.2 | 71.1* | / | 1.9 | -4.1 | / | 86.5*
CN1CCN(NC(=O)c2cc(-c3ccc(Br)s3)nc3ccccc23)CC1 | -104.4 | 82.1* | -18.0 | 1.0 | -340.6 | -3.7 | -17.4 | MPTP swell DR=15.1*;MPTP counter DR=>80
COc1cc(/C=C(\C#N)c2nc3ccccc3[nH]2)cc(Br)c1OCc1ccc(F)cc1 | -7.7 | 20.2 | / | 0.1 | -9.5 | -1.9 | /
O=S1(=O)c2c(cccc2N2CCC[C@@H]2CO)OCCCN1C1CC1 | -1.9 | / | / | / | 0.0 | / | /
CC1(C)CC(=O)C=C(Nc2ccccc2NC(=O)c2cc(F)cc(F)c2)C1 | 5.0 | / | / | / | 3.6 | / | /
COc1ccc(NC(=O)CN(C)C(=O)/C=C/c2cn(-c3ccccc3)nc2-c2ccc(F)cc2)cc1 | -6.8 | -1.1 | / | 0.4 | -8.9 | -1.0 | /
COc1ccccc1/C(C)=N/NC(=S)NCc1ccccc1 | -4.0 | 4.8 | 4.5 | 0.3 | 2.2 | -0.7 | /
CS(=O)(=O)c1ccc2nc(NC(=O)Nc3cccc(Cl)c3)sc2c1 | -3.6 | 88.6* | / | -0.1 | -3.5 | 0.8 | 59.5*
O=C(Nc1ccc(Cl)c(Cl)c1)O/N=C/c1ccncc1 | 1.6 | 104.0* | -8.1 | -0.1 | -8.3 | 1.5 | 78.4*
O=C(CC1SC(=Nc2ccc(OC(F)F)cc2)N(CCC2=CCCCC2)C1=O)Nc1ccccc1F (stereo unspecified) | -1.0 | 95.7* | -14.1 | 2.3 | 11.5 | -1.8 | 71.8*
O=C(Nc1cccc(F)c1)OCCCN1CCC2(CCC(c3ccccc3)CC2)C1 (stereo unspecified) | -0.9 | / | / | / | -1.8 | / | /
CN1CCN(NC(=O)Nc2cc(Cl)cc(Cl)c2)CC1 | -3.5 | 90.4* | -2.0 | -0.1 | -0.8 | -4.4 | 91.4*
COc1ccc([C@H]2CC(=O)C=C(c3ccc(CNC(=O)OC(C)(C)C)cc3)C2)cc1 | 1.2 | 70.9* | / | 1.4 | 0.5 | 0.1 | 80.4*
SMILES | ADAM17 inh | MPTP inh | Hep lipid drop | aDG glyco up | ADAM10 inh | V-ATPase pHluor | Rh123 counter | others
CC1(C)Cc2ccccc2-c2nc(-c3ccccc3)oc(=O)c21 | -0.7 | 69.5* | 9.2 | -0.3 | 5.7 | -0.4 | -3.5 | MPTP swell DR=7.57*;MPTP counter DR=>80
O=C1NC(Cc2ccccc2)c2nc3cc(F)ccc3c(=O)n2-c2cc(Cl)ccc21 (stereo unspecified) | -1.6 | / | / | / | 0.7 | / | /
O=C(Nc1cccc(Cl)c1)NC1(C(=O)NCc2cccs2)CCCCC1 | -1.4 | 81.0* | -15.9 | 0.1 | 9.0 | 7.2 | 73.5*
Cc1cc(C)c2nc(N(CCCN(C)C)C(=O)C3=COCCO3)sc2c1 | -5.8 | 61.3* | / | 2.5 | -3.4 | 13.8 | -15.7 | MPTP swell DR=11.8*;MPTP counter DR=>80
CCOC(=O)Cc1csc(NC(=O)Nc2ccc(Cl)cc2)n1 | 2.5 | 74.3* | -8.5 | 0.6 | 4.1 | -1.2 | 76.5*
O=C(c1cc2sccc2n1Cc1ccc(F)cc1)N1CCN(c2nc3ccccc3s2)CC1 | 4.5 | 90.0* | -61.6 | 3.7 | 12.6 | 1.3 | 102.9*
COC(=O)[C@@]1(Cc2ccccc2)[C@H]2c3cc(C(=O)N4CCCC4)n(CCSCCO)c3C[C@H]2CN1C(=O)c1ccccc1 | / | / | -0.8 | / | / | / | /
COc1ccc(S[C@]2(C(=O)N(C)C)CC(=O)N(C(=O)Nc3ccc(C)c(Cl)c3)[C@@H]2c2ccc(OC)cc2)cc1 | 4.0 | / | / | / | 1.3 | / | /
CCCCn1c(/C=N/Nc2nc3ccccc3[nH]2)nc2ccccc21 | 3.4 | 100.4* | -52.8 | 0.3 | -0.9 | -7.4 | 84.0*
Cc1c(C)n(CCc2ccccc2)c2ncnc(NCCO)c12 | 0.0 | -0.4 | 7.3 | 0.0 | 0.9 | 0.0 | /
O=C(NCc1ccc(Cl)cc1)c1n[nH]c([N+](=O)[O-])c1Cl | 2.9 | 76.0* | -10.9 | -0.4 | 3.1 | 1.4 | 90.7*
CSc1nc(Oc2ccc3ccccc3c2)c2ccccc2n1 | -3.3 | 80.2* | -4.8 | 0.2 | -2.7 | 3.9 | 5.3 | MPTP swell DR=9.44*;MPTP counter DR=>80
CCc1ccc(-c2nc(CSCC(=O)N3CCN(c4ccccn4)CC3)c(C)o2)cc1 | 1.4 | 80.0* | / | 3.3 | 6.5 | -2.8 | 58.4*
CCN1C(=O)CSC1=NC1C2CC3CC(C2)CC1C3 (stereo unspecified) | 0.0 | 76.8* | / | 3.0 | 4.4 | -0.7 | -4.2 | MPTP swell DR=8.14*;MPTP counter DR=36.1*
Cc1ccc(N/N=C(\C#N)C(N)=S)c(C)c1 | 2.3 | 89.9* | 3.4 | -0.7 | 0.8 | 1.8 | 83.1*
Fc1cccc2sc(Nc3nc4c(F)cccc4s3)nc12 | -40.6 | 56.4* | -10.9 | -0.3 | -194.2 | 1.1 | 69.0*
CCc1ccc(CNC(=O)c2cc3c(C)nc4ccccc4c3o2)cc1 | 4.4 | 44.3 | -2.3 | 1.0 | 3.0 | -3.0 | /
O=C(N[C@@H](Cc1ccccc1)C(=O)OCc1ccccc1)c1nc[nH]c1C(=O)NC(c1ccccc1)c1ccccc1 | 8.1 | -0.5 | -1.2 | 0.2 | 13.4 | -0.8 | /
COc1ccc(NC(=O)c2csc3c2CCCC3)cc1 | / | 49.7 | -1.7 | 0.1 | / | -1.9 | /
Cc1ccccc1CN1CCCCC(NC(=O)c2c(F)cccc2F)C1=O (stereo unspecified) | 2.1 | / | / | / | -5.6 | / | /

Source: PubChem BioAssay (several laboratories)
